Values after ≈ are worked out from the molar mass of the structure shown. Active and inactive are the calls of the source. The calls are words filed in the database; no cut-off is given here.
How the values were obtained:
[1] = Cytotoxicity against human HuH7 cells assessed as growth inhibition; type: cell-based, Huh-7
Summary of the method: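 Compound toxicity is measured as inhibition of Huh-7 cell growth, run in parallel with the HCVcc infection assay. CC50 comes from 10-point dose-response curves, done in duplicate with quadruplicate measurements.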

[2] = Selectivity index, ratio of CC50 for human HuH7 cells to EC50 for 1 MOI of HCV genotype 2 infected in human HuH7 cells; design: species or system Huh-7
Summary of the method: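 The SI is CC50 divided by EC50. Both values come from 10-point dose-response curves (duplicates, quadruplicate measurements) in Huh-7 cells. CC50 is from cell growth inhibition.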

[3] = system: Hepatitis C virus; experiment: Antiviral activity against 1 MOI of HCV genotype 2 infected in human HuH7 cells assessed as inhibition of viral RNA replication after 72 hrs by confocal microscopy; type: functional, organism-based, Hepacivirus hominis; settings: genotype 2, Huh-7, 72 h
Summary of the method: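 Reporter virus is cell-culture-adapted full-length JFH-1 with GFP inserted in NS5A domain III; GFP fluorescence tracks viral RNA replication. Serially diluted compound added to naïve Huh-7 cells, then infected with HCVcc at MOI 1. Live cells imaged by automated confocal microscopy at 72 h post-infection. EC50 from 10-point dose-response curves, run in duplicate with quadruplicate measurements.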

[4] = Half life in human liver microsomes; type: ADME, Microsome
[5] = Half life in rat liver microsomes; type: ADME, Microsome
[6] = Solubility of the compound at pH 7.4; type: physicochemical; settings: buffer
[7] = system: Hepatitis C virus; experiment: Antiviral activity against HCV genotype 1 expressing envelope protein at 1 uM; type: functional, organism-based; settings: Hepacivirus hominis
[8] = system: Hepatitis C virus; experiment: Antiviral activity against HCV genotype 2 by replicon assay; type: functional, organism-based, Hepacivirus hominis

Row | SMILES | CC50 [1] | Ratio CC50/EC50 [2] | EC50 [3] | half-life [4] | half-life [5] | solubility [6] | Activity [7] | EC50 [8]
1 | Cc1ccc(-c2c(C)nn3c(NCCc4ccccc4)cc(C)nc23)cc1 | 5.2 µM | 1 | 5.3 µM | – | – | – | – | –
2 | Cc1ccc(-c2c(C)nn3c(NC4CCN(C(C)C)CC4)cc(C)nc23)cc1 | 8.8 µM | 31 | 0.28 µM | > 1 h | > 1 h | 73 µM (≈ 27.6 µg/mL) | inactive | Not Active
3 | Cc1cc(NC2CCN(C(C)C)CC2)n2nccc2n1 | 12 µM | 1 | 12 µM | – | – | – | – | –
4 | Cc1ccc(-c2c(C)nn3c(NC4CCN(C)CC4)cc(C)nc23)cc1 | 18 µM | 18 | 1 µM | – | – | – | – | –
5 | Cc1ccc(-c2c(C)nn3c(NCCCN(C)C)cc(C)nc23)cc1 | 22 µM | 41 | 0.54 µM | > 1 h | 0.373 h | 76 µM (≈ 25.6 µg/mL) | inactive | –
6 | Cc1ccc(-c2c(C)nn3c(NCc4cccnc4)c4c(nc23)CCCC4)cc1 | 8.7 µM | 3.1 | 2.8 µM | – | – | – | – | –
7 | COCCCNc1cc(C)nc2c(-c3ccc(C)cc3)c(C)nn12 | 19 µM | 8.3 | 2.3 µM | – | – | – | – | –
8 | Cc1ccc(-c2c(C)nn3c(NCCN(C)C)cc(C(F)(F)F)nc23)cc1 | 15 µM | 2.1 | 7.2 µM | – | – | – | – | –
